Tests used:
human HDAC2 = human HDAC2 (Homo sapiens, UniProt Q92769); assay: HDAC IC50 profiling, fluorescence-based assay; format: biochemical; details: result in words
SEM cells [1] = assay: CFU assay; format: cell-based; details: 48 h exposure, colonies counted after 14 days
Procedure, shortened: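 SEM cells pretreated with test compound or control in liquid medium, then seeded in semisolid methylcellulose-based medium that also contains the compound or control. Colonies counted after 14 days.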

human HDAC1 = human HDAC1 (Homo sapiens, UniProt Q13547); assay: HDAC IC50 profiling, fluorescence-based assay; format: biochemical; details: result in words
Chain of human HDAC1 (Q13547 whole entry): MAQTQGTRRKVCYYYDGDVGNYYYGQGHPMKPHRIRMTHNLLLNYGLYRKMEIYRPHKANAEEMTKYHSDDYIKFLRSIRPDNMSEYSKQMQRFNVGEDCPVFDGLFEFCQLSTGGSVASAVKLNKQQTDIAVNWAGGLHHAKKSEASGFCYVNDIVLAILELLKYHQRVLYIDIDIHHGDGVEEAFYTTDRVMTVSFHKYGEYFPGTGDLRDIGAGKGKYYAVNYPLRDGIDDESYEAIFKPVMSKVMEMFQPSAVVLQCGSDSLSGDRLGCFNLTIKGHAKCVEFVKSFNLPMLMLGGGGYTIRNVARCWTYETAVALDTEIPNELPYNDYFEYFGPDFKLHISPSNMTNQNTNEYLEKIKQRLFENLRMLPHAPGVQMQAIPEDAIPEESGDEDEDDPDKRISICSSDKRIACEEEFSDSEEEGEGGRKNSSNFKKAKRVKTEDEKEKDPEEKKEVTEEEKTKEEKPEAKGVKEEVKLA

[2] = system: aggresome accumulation in SEM cells; assay: Aggresome detection assay; format: cell-based; details: 18 h, at inhibitory concentration
Procedure, shortened: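 SEM cells (RPMI1640, 10% FCS, 37°C, 5% CO2) exposed to test compound 18 h, then stained for aggresomes and DNA with a Proteostat aggresome detection kit. Imaged by fluorescence microscopy (63X objective), or analysed by FACS, where the aggresome propensity factor is derived from relative mean fluorescence intensity.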

SEM cells [3] = assay: Cell cycle analysis; format: cell-based; details: 48 h, dose dependent
Procedure, shortened: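 SEM cells (RPMI1640, 10% FCS, 37°C, 5% CO2) exposed to test compound for 48 h, then permeabilised. DNA stained with propidium iodide and cell cycle distribution read by FACS.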

[4] = Cell viability in PBMCs from healthy individuals; format: cell-based; details: human
[5] = system: primary BCP-ALL cells derived from four therapy-refractory patients; format: cell-based; details: Homo sapiens, read-out: IC50 values, range over four patients
[6] = system: acetyl-α-tubulin, acetyl-Histone H3, PARP in HL-60, SEM and SUP-B15r cells; assay: Western blotting of cell lysates; format: cell-based; details: 24 h
Procedure, shortened: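 HL-60 and SEM cells (RPMI1640, 10% FCS, 37°C, 5% CO2) and TKI-resistant SUP-B15r cells (McCoy's 5A, 20% FCS) exposed to test compound or reference HDAC/proteasome inhibitors for 24 h. Lysates immunoblotted for acetyl-α-tubulin, acetyl-histone H3, PARP and GAPDH.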

SEM cells [7] = assay: Proliferation assay; format: cell-based; details: at IC50 or 2x IC50 concentrations
Procedure, shortened: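 SEM cells (RPMI1640, 10% FCS, 37°C, 5% CO2) treated with test compound. Viable cells counted every 24 h by trypan blue exclusion on an automated cell counter.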

human HDAC3 = human HDAC3 (Homo sapiens, UniProt O15379); assay: HDAC IC50 profiling, fluorescence-based assay; format: biochemical; details: result in words
Chain of human HDAC3 (O15379 whole entry): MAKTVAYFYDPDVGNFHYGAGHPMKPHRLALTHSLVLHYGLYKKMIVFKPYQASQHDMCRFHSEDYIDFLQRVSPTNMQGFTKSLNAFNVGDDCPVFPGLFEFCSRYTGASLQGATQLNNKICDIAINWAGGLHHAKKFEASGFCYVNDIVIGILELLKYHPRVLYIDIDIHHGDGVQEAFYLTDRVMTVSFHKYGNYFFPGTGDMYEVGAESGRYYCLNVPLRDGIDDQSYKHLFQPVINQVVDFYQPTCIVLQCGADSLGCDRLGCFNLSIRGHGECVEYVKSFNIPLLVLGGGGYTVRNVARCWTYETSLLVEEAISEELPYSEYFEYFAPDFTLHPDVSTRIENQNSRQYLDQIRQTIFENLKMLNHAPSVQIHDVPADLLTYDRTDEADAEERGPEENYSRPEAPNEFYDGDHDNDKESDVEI
Chain of human HDAC3 (Q9Y618 395-489 partner limits assumed): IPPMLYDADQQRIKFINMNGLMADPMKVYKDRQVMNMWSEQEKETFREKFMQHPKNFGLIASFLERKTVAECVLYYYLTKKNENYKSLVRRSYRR

[8] = system: trypsin-like proteasome activity; assay: Cell-based Proteasome-Glo trypsin-like assay
Procedure, shortened: (§1)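 Cell-based Proteasome-Glo kits: a luminogenic peptide substrate is cleaved by the proteasome to aminoluciferin, which Ultra-Glo luciferase consumes to give luminescence proportional to the corresponding protease activity. Luminescence read on a plate reader.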

[9] = system: caspase-like proteasome activity; assay: Cell-based Proteasome-Glo caspase-like assay
Procedure, shortened: as §1

[10] = system: patients with relapsed or refractory multiple myeloma; details: cited from earlier work
[11] = system: peripheral blood derived mononuclear cells (PBMCs); assay: Cell viability in PBMCs from healthy individuals; format: cell-based; details: PBMCs from healthy individuals

Chain of human HDAC2 (Q92769 whole entry): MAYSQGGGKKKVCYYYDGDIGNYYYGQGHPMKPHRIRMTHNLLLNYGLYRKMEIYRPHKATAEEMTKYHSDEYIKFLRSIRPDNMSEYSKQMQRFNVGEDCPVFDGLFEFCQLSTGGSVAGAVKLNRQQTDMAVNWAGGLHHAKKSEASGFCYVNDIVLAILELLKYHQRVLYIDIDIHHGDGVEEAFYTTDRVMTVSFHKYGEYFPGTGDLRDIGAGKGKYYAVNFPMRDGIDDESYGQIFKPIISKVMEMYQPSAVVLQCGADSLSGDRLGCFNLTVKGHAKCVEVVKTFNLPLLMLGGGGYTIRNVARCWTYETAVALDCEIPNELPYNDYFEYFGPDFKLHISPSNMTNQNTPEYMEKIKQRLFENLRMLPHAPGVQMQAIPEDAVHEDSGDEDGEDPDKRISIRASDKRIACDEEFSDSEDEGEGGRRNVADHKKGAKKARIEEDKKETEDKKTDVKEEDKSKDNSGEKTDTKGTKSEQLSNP

Row | SMILES | activity against HDAC2 (human HDAC2) | colony forming capacity (SEM cells [1]) | activity against HDAC1 (human HDAC1) | aggresome accumulation [2] | cell cycle effect (SEM cells [3]) | IC50 at 72 h [4] [µM] | IC50 [5] [µM] | expression of cleaved PARP (marker of apoptosis) [6] | expression of acetyl-α tubulin and acetyl-histone H3 ([6]; compared to bortezomib) | proliferation of SEM cells (SEM cells [7]) | activity against HDAC3 (human HDAC3) | inhibition of trypsin-like proteasome activity [8] | inhibition of caspase-like proteasome activity [9] | response rate ([10]; ricolinostat in combination with bortezomib and dexamethasone) [%] | toxicity and clinical responses as single agent ([10]; single agent) | IC50 against PBMCs, concentration range in words [11]
1 | C[C@H](NC(=O)[C@H](CC(=O)NCC(C)(C)C)NC(=O)c1ccc(C(=O)NO)cc1)C(=O)NCc1ccccc1 [RTS-V5, N^1-((S)-1-(((S)-1-(Benzylamino)-1-oxopropan-2-yl)amino)-4-(neopentylamino)-1,4-dioxobutan-2-yl)-N^4-hydroxyterephthalamide] | low activity | significantly reduced | low activity | significantly blocked | arrested in S phase | > 25 | 1.51 to 5.23 | upregulated | enhanced the expression | significantly inhibited | low activity | unable to inhibit | unable to inhibit | – | – | –
2 | O=C(CCCCCCNC(=O)c1cnc(N(c2ccccc2)c2ccccc2)nc1)NO [Ricolinostat] | – | – | – | – | – | – | – | – | – | – | – | – | – | 37 | neither significant toxicity nor clinical responses | single-digit micromolar
3 | CC(C)C[C@H](NC(=O)[C@H](Cc1ccccc1)NC(=O)c1cnccn1)B(O)O [bortezomib] | – | – | – | – | – | – | – | – | – | – | – | – | – | – | – | submicromolar

From publication PMC6249066 (Journal of medicinal chemistry, 2018)
